Measles CPE = protection of cells from measles virus; Measles virus-infected cells, CPE protection, absorbance; protection (pct of control), % at 4 µM; 140,000 tested, 1.5% active; AID 841; in the data active means protection mostly above about 24%, no sharp cut-off; inactive means mostly below about 26%
RAM network inh = inhibitors of the yeast RAM network; S. cerevisiae dse1pr::URA3 reporter, 5-FOA growth OD615, 2 d; analog-sensitive cbk1-as2 kinase mutant strain; inhibition, % at 50 µM; 190,000 tested, 1.8% active;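 active means inhibition above a set limit, 3 SD over mean compound inhibition, cut at about 8.4% in these data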;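 further: 0% = DMSO-only wells with no growth and 100% = 10 µM 1-NA-PP1 full growth; inhibition rescues growth on 5-FOA so higher OD means more RAM inhibition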
DAT uptake mod = changed human dopamine transporter uptake under cocaine IC80; Q01959; LLC-PK1 hDAT cells, [14C]-dopamine uptake with cocaine IC80; actives deviate in either direction; B-score at 10 µM; 110,000 tested, 1.3% active;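 active means Z score or B-score, a plate-position-corrected score, falls beyond the plate's 99.7% confidence bounds, in either direction; inactive means both scores lie inside the 99.7% bounds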;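 further: scored against the spread of the other compound wells on the same plate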
Target sequence (Q01959 whole entry, looked up): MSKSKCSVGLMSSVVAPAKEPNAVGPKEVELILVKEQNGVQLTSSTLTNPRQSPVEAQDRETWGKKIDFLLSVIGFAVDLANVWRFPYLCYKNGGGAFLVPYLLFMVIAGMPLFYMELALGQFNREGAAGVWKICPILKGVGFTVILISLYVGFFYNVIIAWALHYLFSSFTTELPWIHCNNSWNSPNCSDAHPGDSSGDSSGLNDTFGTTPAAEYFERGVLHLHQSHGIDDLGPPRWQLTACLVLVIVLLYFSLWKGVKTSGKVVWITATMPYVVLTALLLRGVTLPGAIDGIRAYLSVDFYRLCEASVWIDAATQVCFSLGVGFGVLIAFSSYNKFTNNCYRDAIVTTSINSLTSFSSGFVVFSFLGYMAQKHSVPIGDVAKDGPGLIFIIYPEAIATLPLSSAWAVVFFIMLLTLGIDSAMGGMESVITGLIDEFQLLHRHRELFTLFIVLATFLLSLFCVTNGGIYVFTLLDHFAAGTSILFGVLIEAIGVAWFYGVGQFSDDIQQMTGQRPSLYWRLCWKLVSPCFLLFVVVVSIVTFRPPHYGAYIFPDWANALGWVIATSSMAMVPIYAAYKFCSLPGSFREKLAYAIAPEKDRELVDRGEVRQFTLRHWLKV
WT yeast gro inh = growth inhibition of WT yeast, mitochondrial fusion screen. mitochondrial fusion phenotypic screen, WT strain. inhibition, % at 10 µM. 190,000 tested, 2.1% active; in the data active means inhibition above about 58%; tested in S. cerevisiae
Yeast life ext = extends the lifespan of yeast; S. cerevisiae growth with nicotinamide, OD615; deaD strain in restrictive glucose medium; inhibition of the nicotinamide effect, % at 10 µM; 130,000 tested, 0.68% active; AID 775;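 active means inhibition above a set limit, placed 3 SD over the median of all compounds, cut at about 26% in these data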;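 further: 0% = nicotinamide-treated wells and 100% = cells grown without nicotinamide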
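assay system = DeaD-strain S. cerevisiae | measured by = absorbance at 615 nm | probe or stimulus = nicotinamide 1.5 mM | buffer or medium = CSMM-D glucose medium, restrictive | times = 48 h at 30 °C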
BB579 growth dn = yeast BB579 growth reduction in restrictive medium. S. cerevisiae BB579 growth, OD615, 48 h. inhibition, % at 10 µM. 140,000 tested, 0.51% active;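 active means inhibition above a set limit, 3 SD over the mean compound inhibition, cut at about 44% in these data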
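System: Saccharomyces cerevisiae DeaD strain BB579, replicative lifespan model yeast | Buffer or medium: Restrictive glucose-based CSMM-D medium | Times: 4 h preincubation and 48 h exposure at 30 °C | Detection: OD615 turbidity measurement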
An asterisk follows results filed as active. Shown are actives, neighbours in structure and some others; about 6.1% of the full set was active somewhere.

For Cc1ccc(-n2c(C)cc(C(=O)COC(=O)c3ccc[nH]c3=O)c2C)cc1 the results were Measles CPE 22, RAM network inh 0, WT yeast gro inh 29, Yeast life ext -6 and BB579 growth dn 93*.
C=CC(C)N1C(=O)S/C(=C\c2ccc(N3CCOCC3)cc2C)C1=O (stereo not given) was read as Measles CPE 20, RAM network inh 6, WT yeast gro inh -3, Yeast life ext 1 and BB579 growth dn -23.
`CSc1nc2ccccc2cc1/C=C(\C#N)c1ccccc1` gave Measles CPE 4, RAM network inh 6, DAT uptake mod -0.092, WT yeast gro inh 18, Yeast life ext -6 and BB579 growth dn -62.
For CC(C)CN=Cc1c(O)c([N+](=O)[O-])cc2oc3c(c12)CCCC3 the results were Measles CPE 7, RAM network inh 4, WT yeast gro inh 0, Yeast life ext 21 and BB579 growth dn 68*.
CCCc1ccc(Oc2cn[nH]c2-c2ccc(O)cc2O)cc1 was read as Measles CPE 11, RAM network inh 2, DAT uptake mod -0.038, WT yeast gro inh 95, Yeast life ext -7 and BB579 growth dn -44.
`COC(=O)Cn1nc(-c2ccc(C)cc2)c2ccccc2c1=O` gave RAM network inh 1 and WT yeast gro inh 64*.
For O=C(CCC(=O)OCC(=O)c1ccc(-c2ccccc2)cc1)Nc1cccc2cccnc12 the results were Measles CPE 5, RAM network inh 10*, DAT uptake mod 1.4, WT yeast gro inh 12, Yeast life ext -18 and BB579 growth dn -55.
Screening CC(C)(C)N=C1SCC(C)(/C=N/O)S1 (stereo not given) returned Measles CPE 55*, RAM network inh 0, DAT uptake mod 0.77, WT yeast gro inh 33, Yeast life ext -7 and BB579 growth dn -15.
`FC(F)Sc1ccc(N=C2NN=C(c3ccc4c(c3)OCCO4)CS2)cc1` gave Measles CPE 9, RAM network inh 4, DAT uptake mod 0.85, WT yeast gro inh 10, Yeast life ext -15 and BB579 growth dn -54.
CCOC(=O)c1cnc(-n2nc(C)cc2C)nc1NCCc1ccccc1 was read as Measles CPE 27, RAM network inh -2, DAT uptake mod 2, WT yeast gro inh 74*, Yeast life ext -15 and BB579 growth dn 52*.
`Cc1oc(/C=N/NC(=O)CN(c2ccccc2Br)S(C)(=O)=O)cc1Br` gave Measles CPE 7, RAM network inh 1, DAT uptake mod -1.4, WT yeast gro inh 25, Yeast life ext -14 and BB579 growth dn -48.
For CCC(C(=O)NC1CCCC1)N(C(=O)Cn1nnc(-c2ccc(OC)c(OC)c2)n1)C1CCCCC1 (stereo not given) the results were Measles CPE 7, RAM network inh 0, DAT uptake mod 1.7, WT yeast gro inh 31, Yeast life ext -12 and BB579 growth dn 18.
Screening Cc1cc(C)n(-c2nc(SCCN(C)C)c3c4c(sc3n2)CCCC4)n1 returned Measles CPE 7, RAM network inh -1, DAT uptake mod 3*, WT yeast gro inh -7, Yeast life ext -27 and BB579 growth dn -34.
CCc1ccc(-c2cc(C(=O)N3N=C(C(F)F)CC3(O)C(F)F)c3ccccc3n2)cc1 (stereo not given) was read as RAM network inh 2, DAT uptake mod 0.61, WT yeast gro inh 80*, Yeast life ext -15 and BB579 growth dn -22.
Cc1ccc(-n2nc(C)c3c2OC(N)=C(C#N)C3c2ccoc2)cc1 (stereo not given) was read as Measles CPE 5, RAM network inh 0, DAT uptake mod -0.087, WT yeast gro inh 18, Yeast life ext 30* and BB579 growth dn -66.
Screening Cn1nc(C(=O)N2CCN(S(=O)(=O)/C=C/c3ccccc3)CC2)c2ccccc2c1=O returned Measles CPE 7, RAM network inh -1, WT yeast gro inh -6, Yeast life ext 0 and BB579 growth dn 12.
Screening Cc1ccc(C)c(NC(=O)c2ccccc2C(=O)c2ccccc2)c1 returned RAM network inh 0 and WT yeast gro inh 63*.
Screening Cc1ccc(OCc2nnc(SCC(=O)c3ccccc3)n2-c2ccccc2)cc1 returned Measles CPE 11, RAM network inh 9.4*, DAT uptake mod 0.82, WT yeast gro inh 56 and BB579 growth dn -35.
CCN(CC1COc2ccccc2O1)S(=O)(=O)c1ccc(C)cc1 (stereo not given) was read as Measles CPE 9, RAM network inh 3, WT yeast gro inh 28, Yeast life ext 2 and BB579 growth dn -23.
Screening C=CCNC(=O)C(=O)N/N=C/c1ccco1 returned Measles CPE 14, RAM network inh 1, WT yeast gro inh 16, Yeast life ext 3 and BB579 growth dn -17.

Source: PubChem (several laboratories)
